Source: ChEMBL document CHEMBL1123757, “Selective thromboxane synthetase inhibitors and antihypertensive agents. New derivatives of 4-hydrazino-5H-pyridazino[4,5-b]indole, 4-hydrazinopyridazino[4,5-a]indole, and related compounds” (J Med Chem, 1987)

Experiments:
[1] = tested on: Rattus norvegicus; test: Antihypertensive activity in spontaneously hypertensive rats (SHR) measured by percentage fall in arterial pressure (AP) at a dose of 25 mg/kg administered perorally at 1 h; assay type: functional, Artery; conditions: route oral
Outline: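 Oral dosing at 2.5 mL/kg to unanesthetized male and female Okamoto-strain SHR (8 weeks old, 300–350 g, systolic pressure ≥190 mmHg, heart rate 400–650 beats/min), five per dose. Vehicle was normal saline or saline with 0.2% (carboxymethyl)cellulose and 1.0% Tween 80. AP measured on the tail by mechanical transduction at set times; expressed as percentage fall from control.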

[2] = tested on: Rattus norvegicus; test: Antihypertensive activity in spontaneously hypertensive rats (SHR) measured by percentage fall in cardiac rhythm (CR) at 25 mg/kg administered perorally at 3 h; assay type: functional, Heart; conditions: route oral
Outline: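 Conscious SHR (Okamoto strain), 8 weeks old, male and female, 300–350 g, systolic BP ≥190 mmHg, CR 400–650 beats/min. Given ip or po at 2.5 mL/kg in normal saline or saline with 0.2% (carboxymethyl)cellulose and 1.0% Tween 80. Tail AP and CR recorded by mechanical transduction at 1, 3, 5 and 24 h, five animals per dose. Effect expressed as % fall versus control.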

COc1ccc2[nH]c3c(NN)nncc3c2c1.Cl
Decrease in AP [1]: 50% | Decrease in CR [2]: -14%
